Data published in article PMC6392825 (ChemistryOpen, 2019).
Converted amounts (≈) assume the structure as drawn.

What was measured:
[1] = Water solubility, shake flask method, 0.1 M phosphate buffer pH 6.8; format: physicochemical; conditions: 37 °C, pH 6.8, aqueous buffer, thermodynamic from solid
[2] = Chemical antioxidant capacity, FRAP assay
HepG2 [3] = assay: Cytotoxicity, mitochondrial activity; format: cell-based; conditions: Homo sapiens, HepG2, 72 h, read-out: IC50 MTT
How it was run: (§1)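 Seeded at 20000 cells/well in DMEM and grown 24 h at 37 °C, 10% CO2. Medium was then replaced with serum-free medium holding test compound (25 mM DMSO stock) at various concentrations for 72 h, in triplicate; doxorubicin was the positive control. MTT (5 mg/mL stock in PBS) added for 2 h, formazan dissolved in DMSO, A570. IC50 derived from % surviving cells, reported as mean ± SD combined with SRB data.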

HT‐29 [4] = assay: Cytotoxicity, mitochondrial activity; format: cell-based; conditions: Homo sapiens, HT-29, 72 h, read-out: IC50 MTT
How it was run: as §1

Caco‐2 [5] = assay: Cytotoxicity, mitochondrial activity; format: cell-based; conditions: Homo sapiens, Caco-2, 72 h, read-out: IC50 MTT
How it was run: as §1

EA.hy926 [6] = assay: Cytotoxicity, mitochondrial activity; format: cell-based; conditions: Homo sapiens, EA.hy 926, 72 h, read-out: IC50 MTT
How it was run: as §1

HepG2 [7] = assay: Cell growth inhibition, protein content; format: cell-based; conditions: Homo sapiens, HepG2, 72 h, read-out: IC50 SRB
How it was run: (§2)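 Cell lines from ATCC, grown in DMEM+glutamax with 1% NEAA, 1% P/S and 10% FBS at 37 °C, 10% CO2. Seeded at 20000 cells/well for 24 h, then exposed to test compound (25 mM DMSO stock) for three days. Fixed with cold TCA for 1 h at 4 °C, stained 30 min with 0.4% SRB in 1% acetic acid, dissolved in 10 mM Tris, A490. Triplicate; IC50 given as mean ± SD combined with MTT data (n ≥ 3).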

HT‐29 [8] = assay: Cell growth inhibition, protein content; format: cell-based; conditions: Homo sapiens, HT-29, 72 h, read-out: IC50 SRB
How it was run: as §2

Caco‐2 [9] = assay: Cell growth inhibition, protein content; format: cell-based; conditions: Homo sapiens, Caco-2, 72 h, read-out: IC50 SRB
How it was run: as §2

EA.hy926 [10] = assay: Cell growth inhibition, protein content; format: cell-based; conditions: Homo sapiens, EA.hy 926, 72 h, read-out: IC50 SRB
How it was run: as §2

HepG2 [11] = assay: Intracellular ROS assay; format: cell-based; conditions: for change of intracellular ROS in words: HepG2, vs untreated control, 10 and 1 μM; for activity at 1 µM / activity at 10 µM: Homo sapiens, HepG2, read-out: Intracellular ROS, percentage compared to the untreated control cells (ROS/SRB)
How it was run: (§3)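 Cells seeded at 20000/well and grown 24 h at 37 °C, 10% CO2, then treated with test compound at 10 and 1 μM in serum-free medium. NAC and doxorubicin served as controls. After a PBS wash, cells were loaded with 20 μM DCFH-DA for 30 min, washed, and held 1 h in phenol red-free DMEM. Fluorescence read at ex 485/em 535 nm and normalized to SRB in the same well. Reported as % of untreated control, n ≥ 3, two-tailed t-test with unequal variances.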

HT‐29 [12] = assay: Intracellular ROS assay; format: cell-based; conditions: for activity at 1 µM / activity at 10 µM: Homo sapiens, HT-29, read-out: Intracellular ROS, percentage compared to the untreated control cells (ROS/SRB); for change of intracellular ROS in words: HT‐29, vs untreated control, 10 and 1 μM
How it was run: as §3

Caco‐2 [13] = assay: Intracellular ROS assay; format: cell-based; conditions: for activity at 1 µM / activity at 10 µM: Homo sapiens, Caco-2, read-out: Intracellular ROS, percentage compared to the untreated control cells (ROS/SRB)
How it was run: as §3

EA.hy926 [14] = assay: Intracellular ROS assay; format: cell-based; conditions: for activity at 1 µM / activity at 10 µM: Homo sapiens, EA.hy 926, read-out: Intracellular ROS, percentage compared to the untreated control cells (ROS/SRB)
How it was run: as §3

[15] = system: HepG2, HT‐29, Caco‐2 and EA.hy926; assay: Antiproliferative activity, MTT and SRB assays taken together; format: cell-based
CHO‐K1 = assay: Intracellular ROS assay; format: cell-based, Chinese hamster; conditions: CHO‐K1, vs untreated control, 10 and 1 μM
How it was run: as §3

Row | solubility at 90 min [1] | solubility at 24 h [1] | IC50 (HepG2 [7]) | IC50 (Caco‐2 [9]) | SMILES | FRAP (Trolox equivalent per μM) [2] | FRAP (curcumin equivalent per μM) [2] | IC50 (HepG2 [3]) | IC50 (HT‐29 [4]) | IC50 (Caco‐2 [5]) | IC50 (EA.hy926 [6]) | IC50 (HT‐29 [8]) | IC50 (EA.hy926 [10]) | change of intracellular ROS in words (HepG2 [11]) | activity at 10 µM (HepG2 [11]) | activity at 1 µM (HT‐29 [12]) | activity at 10 µM (HT‐29 [12]) | activity at 1 µM (Caco‐2 [13]) | activity at 10 µM (Caco‐2 [13]) | activity at 1 µM (EA.hy926 [14]) | activity at 10 µM (EA.hy926 [14]) | also measured
1 | 6.4 ± 0.2 µM (≈ 2.36 µg/mL) | 7 ± 0.2 µM (≈ 2.59 µg/mL) | 28.3 ± 4.7 µM | 60.3 ± 3.5 µM | COc1cc(/C=C/c2cc(/C=C/c3cccc4cnccc34)[nH]n2)ccc1O [4 c, 2‐Methoxy‐4‐{(E)‐2‐[5‐((E)‐2‐(isoquinolin‐5‐yl)vinyl)‐1H‐pyrazol‐3‐yl]vinyl}phenol] | 0.15 Trolox equivalent per μM | 0.14 curcumin equivalent per μM | 6.7 ± 0.4 µM | 37.7 ± 1.3 µM | 58.7 ± 2 µM | 38.8 ± 0.4 µM | > 75 µM | > 75 µM | significantly decreased ROS signal | 88 ± 10.6% | 94.4 ± 3.4% | 86.4 ± 8.2% | 108 ± 18.6% | 102 ± 17.3% | 89.9 ± 2.5% | 99.2 ± 5% | activity at 1 µM (HepG2 [11]): 74.7 ± 2.9%; antiproliferative activity / cell growth inhibition in words [15]: comparable activity to the commercial doxorubicin drug
2 | 13.7 ± 0.5 µM (≈ 4.35 µg/mL) | 11.7 ± 2.3 µM (≈ 3.71 µg/mL) | 49.5 ± 2.1 µM | 21.1 ± 0.3 µM | C(=C\c1c[nH]c2ccccc12)/c1cc(/C=C/c2cccs2)[nH]n1 [4 d, 3‐{(E)‐2‐[5‐((E)‐2‐(thiophen‐2‐yl)vinyl)‐1H‐pyrazol‐3‐yl]vinyl}‐1H‐indole] | 0.33 Trolox equivalent per μM | 0.32 curcumin equivalent per μM | 34.9 ± 0.8 µM | 4.2 ± 0.4 µM | 19.6 ± 4 µM | 6 ± 0.9 µM | 9.7 ± 0.5 µM | 9.5 ± 0.4 µM | significantly increased ROS production | 985 ± 78.2% | 463 ± 42.7% | 384 ± 47.5% | 458 ± 97.5% | 382 ± 62.6% | 483.9 ± 1.4% | 402 ± 23.4% | change of intracellular ROS in words (HT‐29 [12]): higher ROS signal; change of intracellular ROS in words (Caco‐2 [13]; Caco‐2, vs untreated control, 10 and 1 μM): significantly increased ROS production; change of intracellular ROS in words (EA.hy926 [14]; EA.hy926, vs untreated control, 10 and 1 μM): significantly increased ROS production; change of intracellular ROS in words (CHO‐K1): significantly increased ROS
3 | 20.9 ± 1.7 µM (≈ 6.51 µg/mL) | 18.3 ± 0.4 µM (≈ 5.7 µg/mL) | 7.1 ± 0.2 µM | 15.9 ± 2 µM | COc1cc(/C=C/C(=O)/C=C(O)/C=C/c2ccc[nH]2)ccc1O [3 f, (1E,4Z,6E)‐5‐Hydroxy‐1‐(4‐hydroxy‐3‐methoxyphenyl)‐7‐(1H‐pyrrol‐2‐yl)hepta‐1,4,6‐trien‐3‐one] | 0.56 Trolox equivalent per μM | 0.54 curcumin equivalent per μM | 31.7 ± 0.6 µM | 33.9 ± 0.4 µM | 17.1 ± 0.4 µM | 45.6 ± 0.9 µM | 36.1 ± 2.3 µM | 33.8 ± 1.4 µM | significantly increased ROS production | 216 ± 13.7% | 117 ± 10.5% | 109 ± 2.6% | 125 ± 3.5% | 147 ± 12% | 125 ± 9.7% | 132 ± 12.7% | antioxidant activity in words, FRAP [2]: comparable to ascorbic acid; activity at 1 µM (HepG2 [11]): 98.9 ± 2.9%; change of intracellular ROS in words (HT‐29 [12]): higher ROS signal; change of intracellular ROS in words (CHO‐K1): significantly increased ROS
